# ChEMBL document CHEMBL5678817, “FTBMT, a Novel and Selective GPR52 Agonist, Demonstrates Antipsychotic-Like and Procognitive Effects in Rodents, Revealing a Potential Therapeutic Agent for Schizophrenia” (J Pharmacol Exp Ther, 2017)
# Activity calls are given as the source filed them.
# How the values were obtained:
# [1] = molecular target: G-protein coupled receptor 52 (Homo sapiens, UniProt Q9Y2T5); assay: Agonist activity at human GPR52 expressed in CHO cells assessed as increase in intracellular cAMP level incubated for 30 mins by Alphascreen assay; type: functional, cell-based
# G-protein coupled receptor 52 (Homo sapiens, UniProt Q9Y2T5), sequence (Q9Y2T5 whole entry): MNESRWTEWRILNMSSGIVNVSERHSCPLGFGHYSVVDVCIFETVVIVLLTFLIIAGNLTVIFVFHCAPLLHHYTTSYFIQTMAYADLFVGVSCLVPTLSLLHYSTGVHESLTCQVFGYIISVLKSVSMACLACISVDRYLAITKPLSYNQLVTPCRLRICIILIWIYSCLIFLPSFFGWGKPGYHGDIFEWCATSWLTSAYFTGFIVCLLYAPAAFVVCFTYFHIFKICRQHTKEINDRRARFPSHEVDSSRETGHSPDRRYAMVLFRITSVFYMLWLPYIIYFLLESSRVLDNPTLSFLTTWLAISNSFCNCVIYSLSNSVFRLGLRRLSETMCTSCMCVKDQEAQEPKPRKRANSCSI
# Method in brief: (§1)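 CHO cells stably expressing human, mouse or rat GPR52, plus naïve CHO cells, at 10,000 cells/well. Stimulated in cAMP assay buffer for 30 min at 37 °C. Intracellular cAMP read by AlphaScreen.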
# [2] = molecular target: G-protein coupled receptor 52 (Mus musculus, UniProt P0C5J4); assay: Agonist activity at mouse GPR52 expressed in CHO cells assessed as increase in intracellular cAMP level incubated for 30 mins by Alphascreen assay; type: functional, cell-based; method in brief: as §1
# G-protein coupled receptor 52 (Mus musculus, UniProt P0C5J4), sequence (P0C5J4 whole entry): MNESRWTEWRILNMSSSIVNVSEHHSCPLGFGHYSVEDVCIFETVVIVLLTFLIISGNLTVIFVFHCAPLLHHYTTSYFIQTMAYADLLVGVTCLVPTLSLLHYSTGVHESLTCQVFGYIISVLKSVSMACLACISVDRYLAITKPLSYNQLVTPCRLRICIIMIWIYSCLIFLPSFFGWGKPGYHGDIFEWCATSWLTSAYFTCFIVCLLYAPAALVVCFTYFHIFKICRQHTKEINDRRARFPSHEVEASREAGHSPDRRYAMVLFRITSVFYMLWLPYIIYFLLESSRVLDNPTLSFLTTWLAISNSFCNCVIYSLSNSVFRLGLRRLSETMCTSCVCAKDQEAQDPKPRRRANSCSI
# [3] = molecular target: G protein-coupled receptor 52 (Rattus norvegicus, UniProt A0A8I5ZQK1); assay: Agonist activity at rat GPR52 expressed in CHO cells assessed as increase in intracellular cAMP level incubated for 30 mins by Alphascreen assay; type: cell-based; method in brief: as §1
# G protein-coupled receptor 52, sequence (A0A8I5ZQK1 whole entry): as the sequence (P0C5J4 whole entry) above, with M14V, E250D, E333Q, A342G, Q348R counted along it
# [4] = molecular target: Carbonic anhydrase 2 (Homo sapiens) (UniProt P00918); assay: Inhibition of Carbonic anhydrase II (unknown origin) at 10 uM relative to control
# Method in brief: (§2)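 Single-point screen at 10 μM across receptor, ion channel and enzyme binding or activity assays. Expressed as percent inhibition versus control; negative values denote stimulation.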
# [5] = molecular target: Polyunsaturated fatty acid 5-lipoxygenase (Homo sapiens) (UniProt P09917); assay: Inhibition of […] (unknown origin) at 10 uM relative to control
# Polyunsaturated fatty acid 5-lipoxygenase (Homo sapiens), sequence (P09917 whole entry): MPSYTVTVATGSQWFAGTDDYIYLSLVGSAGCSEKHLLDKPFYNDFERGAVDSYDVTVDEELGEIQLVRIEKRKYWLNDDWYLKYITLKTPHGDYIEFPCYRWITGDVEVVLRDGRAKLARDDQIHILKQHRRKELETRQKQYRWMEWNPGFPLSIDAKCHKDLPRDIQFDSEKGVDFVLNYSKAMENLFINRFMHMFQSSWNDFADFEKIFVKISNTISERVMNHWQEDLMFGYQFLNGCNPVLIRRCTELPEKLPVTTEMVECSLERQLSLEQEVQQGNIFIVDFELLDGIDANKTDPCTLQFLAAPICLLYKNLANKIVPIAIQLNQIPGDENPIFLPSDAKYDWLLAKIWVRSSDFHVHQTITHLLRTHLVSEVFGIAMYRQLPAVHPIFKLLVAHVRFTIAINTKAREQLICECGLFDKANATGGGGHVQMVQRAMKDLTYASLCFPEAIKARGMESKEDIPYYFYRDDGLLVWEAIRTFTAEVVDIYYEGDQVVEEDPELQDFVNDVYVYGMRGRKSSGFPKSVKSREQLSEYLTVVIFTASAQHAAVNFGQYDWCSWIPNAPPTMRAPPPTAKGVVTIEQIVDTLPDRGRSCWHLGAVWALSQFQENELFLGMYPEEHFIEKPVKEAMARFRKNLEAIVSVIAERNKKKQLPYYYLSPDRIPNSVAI
# Method in brief: (§3)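 Enzyme activity assays from the same 98-target biochemical panel. Single test concentration of 10 µM. Read-out is % inhibition of enzyme activity relative to control; negative percentages indicate activation of the enzyme.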
# [6] = molecular target: cGMP-specific 3',5'-cyclic phosphodiesterase (Homo sapiens) (UniProt O76074); assay: Inhibition of PDE5 (unknown origin) at 10 uM relative to control; method in brief: as §3
# [7] = molecular target: Adenosine receptor A2a (Homo sapiens) (UniProt P29274); assay: Inhibition of Adenosine A2A receptor (unknown origin) at 10 uM relative to control; method in brief: as §2
# Adenosine receptor A2a (Homo sapiens), sequence (P29274 whole entry): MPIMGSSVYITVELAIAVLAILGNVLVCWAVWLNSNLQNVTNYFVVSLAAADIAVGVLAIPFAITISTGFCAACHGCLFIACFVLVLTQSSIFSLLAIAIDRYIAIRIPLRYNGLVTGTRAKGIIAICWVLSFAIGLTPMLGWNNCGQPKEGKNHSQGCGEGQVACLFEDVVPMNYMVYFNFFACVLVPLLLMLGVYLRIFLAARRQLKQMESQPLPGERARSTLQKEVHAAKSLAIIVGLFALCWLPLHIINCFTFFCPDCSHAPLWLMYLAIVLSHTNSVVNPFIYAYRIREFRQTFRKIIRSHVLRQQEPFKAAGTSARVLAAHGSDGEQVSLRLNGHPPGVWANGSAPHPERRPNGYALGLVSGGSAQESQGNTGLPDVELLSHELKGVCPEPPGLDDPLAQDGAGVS
# [8] = molecular target: Type-1 angiotensin II receptor (Homo sapiens) (UniProt P30556); assay: Inhibition of AT1 receptor (unknown origin) at 10 uM relative to control; method in brief: as §2
# Type-1 angiotensin II receptor (Homo sapiens), sequence (P30556 whole entry): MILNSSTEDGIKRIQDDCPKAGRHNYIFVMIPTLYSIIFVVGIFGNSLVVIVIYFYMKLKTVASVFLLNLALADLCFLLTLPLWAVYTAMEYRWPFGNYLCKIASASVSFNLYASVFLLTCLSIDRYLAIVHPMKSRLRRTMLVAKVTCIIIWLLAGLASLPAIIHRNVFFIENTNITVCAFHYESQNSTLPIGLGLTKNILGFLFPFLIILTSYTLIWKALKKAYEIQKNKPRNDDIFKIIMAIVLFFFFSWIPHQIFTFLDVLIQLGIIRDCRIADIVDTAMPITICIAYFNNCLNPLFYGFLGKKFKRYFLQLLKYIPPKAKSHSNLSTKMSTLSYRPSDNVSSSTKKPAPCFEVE
# [9] = molecular target: Voltage-gated L-type calcium channel (Homo sapiens, UniProt O60840+Q01668+Q13698+Q13936); assay: Inhibition of Calcium channel L-type (unknown origin) at 10 uM in presence of phenylalkylamine relative to control; type: protein assay; settings: probe phenylalkylamine; method in brief: as §2
# [10] = molecular target: Gastrin/cholecystokinin type B receptor (Homo sapiens) (UniProt P32239); assay: Inhibition of CCK2 receptor (unknown origin) at 10 uM relative to control; method in brief: as §2
# Gastrin/cholecystokinin type B receptor (Homo sapiens), sequence (P32239 whole entry): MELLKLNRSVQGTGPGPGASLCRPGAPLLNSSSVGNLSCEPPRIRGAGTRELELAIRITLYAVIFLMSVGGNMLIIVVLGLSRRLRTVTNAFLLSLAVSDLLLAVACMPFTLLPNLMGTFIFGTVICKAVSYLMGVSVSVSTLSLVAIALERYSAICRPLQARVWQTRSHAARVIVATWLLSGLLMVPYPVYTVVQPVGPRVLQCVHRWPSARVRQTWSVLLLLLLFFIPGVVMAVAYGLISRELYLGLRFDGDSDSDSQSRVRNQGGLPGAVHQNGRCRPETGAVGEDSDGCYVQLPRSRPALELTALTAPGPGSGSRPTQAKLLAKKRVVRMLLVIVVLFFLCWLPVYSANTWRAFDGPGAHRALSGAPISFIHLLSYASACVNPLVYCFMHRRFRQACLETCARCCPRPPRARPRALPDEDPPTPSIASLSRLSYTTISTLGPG
# [11] = molecular target: D(1A) dopamine receptor (Homo sapiens) (UniProt P21728); assay: Inhibition of Dopamine D1 receptor (unknown origin) at 10 uM relative to control; method in brief: as §2
# D(1A) dopamine receptor (Homo sapiens), sequence (P21728 whole entry): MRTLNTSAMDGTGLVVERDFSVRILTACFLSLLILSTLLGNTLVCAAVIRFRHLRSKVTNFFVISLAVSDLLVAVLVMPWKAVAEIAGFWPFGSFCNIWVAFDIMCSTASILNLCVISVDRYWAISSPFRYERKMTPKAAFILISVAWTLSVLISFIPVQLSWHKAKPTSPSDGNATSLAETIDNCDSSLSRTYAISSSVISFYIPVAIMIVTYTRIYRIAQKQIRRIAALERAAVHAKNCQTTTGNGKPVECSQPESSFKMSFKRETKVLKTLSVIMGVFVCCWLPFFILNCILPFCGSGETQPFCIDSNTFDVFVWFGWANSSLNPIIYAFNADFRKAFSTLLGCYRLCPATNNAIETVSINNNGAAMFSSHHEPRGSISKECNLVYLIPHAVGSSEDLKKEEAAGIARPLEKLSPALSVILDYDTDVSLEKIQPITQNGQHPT
# [12] = molecular target: T1, GABA-A receptor; anion channel (Homo sapiens) (UniProt P14867+P47870+P18507+P28472+P48169+Q99928+Q9UN88+P34903+O00591+O14764+Q8N1C3+P18505+P78334+P47869+P31644+Q16445); assay: Inhibition of GABAA receptor (unknown origin) at 10 uM relative to control; type: protein-complex assay
# Method in brief: (§4)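 Part of a 98-target external biochemical selectivity panel that used radioligand/receptor binding-type assays. Compound tested once at 10 µM. Results are reported as % inhibition versus control; negative values mean stimulation of receptor activity.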
# [13] = molecular target: T1, GABA-A receptor; anion channel (Homo sapiens); assay: Inhibition of GABAA receptor (unknown origin) at 10 uM in presence of muscimol relative to control; type: protein-complex assay; method in brief: as §4
# Homo sapiens [14] = organism: Homo sapiens; assay: Inhibition of non-selective GABAB receptor (unknown origin) at 10 uM relative to control
# Method in brief: (§5)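 Binding and enzyme panel run by an outside contractor against receptors, ion channels and enzymes. Each assay used a single 10 μM test concentration, and results are expressed as percent inhibition. A negative value means stimulation of receptor activity or activation of enzyme activity.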
# Homo sapiens [15] = organism: Homo sapiens; assay: Inhibition of GABAB1A receptor (unknown origin) at 10 uM relative to control; method in brief: as §4
# [16] = molecular target: Glutamate [NMDA] receptor (Homo sapiens) (UniProt Q05586+Q12879+Q13224+O15399+O60391+Q14957+Q8TCU5); assay: Inhibition of Glutamate NMDA receptor (unknown origin) at 10 uM relative to control; type: protein-complex assay; method in brief: as §4
# Homo sapiens [17] = organism: Homo sapiens; assay: Inhibition of strychnine-Glycine receptor (unknown origin) at 10 uM relative to control; method in brief: as §5
# [18] = molecular target: Vasopressin V1a receptor (Homo sapiens) (UniProt P37288); assay: Inhibition of Vasopressin V1A receptor (unknown origin) at 10 uM relative to control; method in brief: as §5
# Vasopressin V1a receptor (Homo sapiens), sequence (P37288 whole entry, looked up): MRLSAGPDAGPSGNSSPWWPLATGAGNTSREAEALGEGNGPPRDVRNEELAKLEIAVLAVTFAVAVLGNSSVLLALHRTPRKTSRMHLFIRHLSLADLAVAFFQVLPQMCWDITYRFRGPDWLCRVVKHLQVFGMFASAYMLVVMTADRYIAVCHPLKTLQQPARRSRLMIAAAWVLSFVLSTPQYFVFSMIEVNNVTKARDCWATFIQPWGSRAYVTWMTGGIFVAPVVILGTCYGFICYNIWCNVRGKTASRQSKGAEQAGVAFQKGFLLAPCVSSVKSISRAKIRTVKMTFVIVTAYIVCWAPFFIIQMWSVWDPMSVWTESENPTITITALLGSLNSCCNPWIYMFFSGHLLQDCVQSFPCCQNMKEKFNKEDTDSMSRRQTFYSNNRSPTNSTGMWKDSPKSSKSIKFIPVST
# [19] = molecular target: T2, G protein-coupled receptor 52 (Rattus norvegicus) (UniProt A0A8I5ZQK1); assay: Agonist activity at GPR52 in rat Striatal neuron assessed as increase in CREB phosphorylation […] by Alphascreen assay; type: cell-based; settings: filed as agonist
# T2 sequence (A0A8I5ZQK1 as listed by the source): as the sequence (P0C5J4 whole entry) above, with M14V, E250D, E333Q, A342G, Q348R counted along it
# [20] = molecular target: T2, G protein-coupled receptor 52 (Rattus norvegicus); assay: Agonist activity at GPR52 in rat Striatal neuron assessed as increase in c-fos mRNA expression by RT-PCR analysis; type: cell-based; settings: filed as agonist
# Method in brief: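 Rat primary striatal neurons (E18–19), used at DIV 13–16. Treated in HBSS with 5 mM HEPES pH 7.5 and 0.5% fatty-acid-free BSA for 15 or 60 min at 37 °C. Cells were homogenized in RLT buffer and IEG mRNA was quantified by qPCR using absolute or ΔΔCt relative quantification.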
# Mus musculus [21] = assay: Antipsychotic activity in GPR52 knockout mouse assessed as increase in phosphorylated CREB level in striatum at 30 mg/kg, po incubated for 60 mins by ELISA analysis; type: functional, organism-based
# Mus musculus [22] = assay: Antipsychotic activity in GPR52 knockout ICR mouse assessed as inhibition of MK-801-induced hyperactivity at 30 mg/kg, po pretreated with compound for 1 hr followed by MK-801 addition and measured after 90 mins; type: functional, organism-based; settings: time 150.0 min
# [23] = Toxicity in ICR mouse assessed as catelepsy upto 100 mg/kg, po measured for 60 mins by bar test; type: organism-based; settings: in vivo, 1 h
# Method in brief: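 Male ICR mice (6–7 weeks) were dosed orally 60 min before testing. Forepaws were placed on a 2 mm bar set 6.5 cm high, and time on the bar was recorded with a 30 s cutoff. Each mouse was tested three times and the times averaged. n = 5–6.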
# Mus musculus [24] = assay: Antipsychotic activity in C57BL/6N mouse assessed as increase in c-fos positive cells in nucleus accumbens at 30 mg/kg, po measured for 2 hrs by immunohistochemistry analysis; type: functional, organism-based
# Rattus norvegicus = assay: Pro-cognitive activity in Long-Evans rat at10 mg/kg, po measured after 1 hr by radial arm maze test; type: functional, organism-based; settings: dose 10.0 mg/kg
# Method in brief: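 Male Long-Evans rats (9 weeks) were trained on the radial arm maze until they made fewer than two errors on two consecutive days. Errors were re-entries into arms or uneaten pellets, within 5 min. Oral 10 mg/kg or vehicle was given 1 h pretest, and MK-801 0.08 mg/kg s.c. or saline 30 min pretest. Scoring was blinded. n = 8–14.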
# Mus musculus [25] = assay: Antipsychotic activity in C57BL/6N mouse assessed as increase in c-fos positive cells in medial prefrontal cortex at 30 mg/kg, po measured for 2 hrs by immunohistochemistry analysis; type: functional, organism-based
structure (smiles),measurement,setting,value
Cc1cc(-n2nc(Cc3cc(F)cc(C(F)(F)F)c3)nc2C)ccc1C(N)=O [TP-024],EC50,[1],93.3 nM
same,EC50,[2],141 nM
same,EC50,[3],135 nM
same,inhibition,[4],4%
same,inhibition,[5],-5%
same,inhibition,[6],24%
same,inhibition,[7],0%
same,inhibition,[8],9%
same,inhibition at 10 µM,[9],-6%
same,inhibition,[10],0%
same,inhibition,[11],7%
same,inhibition,[12],2%
same,inhibition,[13],-1%
same,inhibition,Homo sapiens [14],0%
same,inhibition,Homo sapiens [15],5%
same,inhibition,[16],-7%
same,inhibition,Homo sapiens [17],-4%
same,inhibition,[18],14%
same,Activity,[19],Active
same,Activity,[20],Active
same,Activity,Mus musculus [21],inactive
same,Activity,Mus musculus [22],inactive
same,Activity,[23],Non-Toxic
same,Activity,Mus musculus [24],Active
same,Activity,Rattus norvegicus,Active
same,Activity,Mus musculus [25],Active
